{
  "source": "ChEMBL document CHEMBL3085708",
  "about": "“Identification and profiling of 3,5-dimethyl-isoxazole-4-carboxylic acid [2-methyl-4-((2S,3'S)-2-methyl-[1,3']bipyrrolidinyl-1'-yl)phenyl] amide as histamine H(3) receptor antagonist for the treatment of depression” (Bioorg Med Chem Lett, 2013)",
  "key": {"[1]": {"assay": "Mutagenic activity in micronucleus (unknown origin) at 5 to 950 ug/mL in presence of human liver microsomes", "format": "toxicity", "procedure,_shortened": "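In vitro micronucleus test; concentrations 5 to 950 µg/mL, run with and without metabolic activation by human liver microsomes.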"}, "[2]": {"system": "Mus musculus", "assay": "Toxicity in mouse assessed as effect on behavioral activity at 10 to 30 mg/kg, po by Irwin test", "format": "organism-based", "set-up": "dose 10-30 mg/kg, route oral", "settings": "in vivo; call rule not given here", "procedure,_shortened": "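Irwin exploratory general behaviour study in male mice; single oral doses of 0, 10 and 30 mg/kg; behavioural, neurologic and autonomic effects observed.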"}, "[3]": {"assay": "Drug metabolism in human plasma at 100 ng/ml after 4 hrs", "format": "ADME, cell-free", "settings": "read-out: Drug metabolism", "procedure,_shortened": "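Compound spiked into blank plasma of human, mouse, rat, rabbit, macaque and dog at 100 ng/ml, then incubated in a 37 °C water bath for up to 4 h; percent metabolized reported.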"}, "[4]": {"assay": "AUC (0 to infinity) in OF1 mouse plasma at 10 mg/kg, po", "format": "ADME, organism-based", "set-up": "time infinity, dose 10 mg/kg, route oral", "procedure,_shortened": "(§1)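 Single-dose PK; male OF1 mice and male Sprague-Dawley rats, 2 mg/kg iv and 10 mg/kg po. Mouse vehicles: iv 50% 1-methyl-2-pyrrolidinone in saline (1.0 mg/mL); po 5% DMSO/0.5% MC/0.2% Tween80 (1.0 mg/mL). Rat vehicles: iv saline (0.5 mg/mL); po 0.5% MC/0.2% Tween80 (1.0 mg/mL). Plasma and brain exposure read as AUC0-∞ and t1/2.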"}, "[5]": {"assay": "AUC (0 to infinity) in OF1 mouse plasma at 2 mg/kg, iv", "format": "ADME, organism-based", "set-up": "time infinity, dose 2 mg/kg, route intravenous", "procedure,_shortened": "as §1"}, "[6]": {"biological_target": "T1, Voltage-gated inwardly rectifying potassium channel KCNH2 (Canis lupus familiaris, UniProt Q9TSZ3)", "T1 sequence (Q9TSZ3 whole entry)": "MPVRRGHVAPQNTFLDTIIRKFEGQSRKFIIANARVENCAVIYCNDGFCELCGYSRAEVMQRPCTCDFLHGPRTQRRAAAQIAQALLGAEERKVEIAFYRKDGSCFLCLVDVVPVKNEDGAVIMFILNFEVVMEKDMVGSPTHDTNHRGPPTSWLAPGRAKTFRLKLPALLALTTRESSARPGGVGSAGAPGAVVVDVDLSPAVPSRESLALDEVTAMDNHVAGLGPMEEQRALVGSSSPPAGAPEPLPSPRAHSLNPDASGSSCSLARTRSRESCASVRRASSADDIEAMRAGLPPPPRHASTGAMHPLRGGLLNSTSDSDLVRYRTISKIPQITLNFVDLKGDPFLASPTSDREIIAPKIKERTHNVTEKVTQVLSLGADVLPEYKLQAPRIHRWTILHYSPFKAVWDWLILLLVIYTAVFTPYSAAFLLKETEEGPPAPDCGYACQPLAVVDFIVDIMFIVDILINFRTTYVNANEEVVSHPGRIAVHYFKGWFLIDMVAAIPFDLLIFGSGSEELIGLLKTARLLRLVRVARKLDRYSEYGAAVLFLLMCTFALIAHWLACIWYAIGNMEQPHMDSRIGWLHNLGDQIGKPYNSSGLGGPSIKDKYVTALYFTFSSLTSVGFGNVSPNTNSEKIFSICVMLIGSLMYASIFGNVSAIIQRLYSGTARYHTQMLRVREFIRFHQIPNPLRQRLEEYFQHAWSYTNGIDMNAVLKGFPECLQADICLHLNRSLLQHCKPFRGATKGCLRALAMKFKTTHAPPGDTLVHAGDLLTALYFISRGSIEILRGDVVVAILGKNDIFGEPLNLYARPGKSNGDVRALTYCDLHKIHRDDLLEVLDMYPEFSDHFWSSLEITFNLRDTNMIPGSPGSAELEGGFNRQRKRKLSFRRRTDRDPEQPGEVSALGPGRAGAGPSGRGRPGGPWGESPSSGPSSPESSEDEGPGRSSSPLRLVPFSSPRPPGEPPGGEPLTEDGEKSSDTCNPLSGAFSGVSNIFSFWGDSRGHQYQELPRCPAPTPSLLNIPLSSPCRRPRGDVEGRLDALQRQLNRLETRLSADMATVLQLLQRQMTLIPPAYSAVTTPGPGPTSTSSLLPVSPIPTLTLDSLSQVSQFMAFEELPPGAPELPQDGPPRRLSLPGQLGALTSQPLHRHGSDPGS", "assay": "Inhibition of canine ERG current transfected in CHO cells by patch clamp assay", "format": "cell-based", "procedure,_shortened": "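Whole-cell patch clamp on CHO cells stably transfected with the canine ERG gene; cERG current IC50 from n = 4.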"}, "[7]": {"biological_target": "Histamine H3 receptor (Homo sapiens, UniProt Q9Y5N1)", "sequence (Q9Y5N1 whole entry)": "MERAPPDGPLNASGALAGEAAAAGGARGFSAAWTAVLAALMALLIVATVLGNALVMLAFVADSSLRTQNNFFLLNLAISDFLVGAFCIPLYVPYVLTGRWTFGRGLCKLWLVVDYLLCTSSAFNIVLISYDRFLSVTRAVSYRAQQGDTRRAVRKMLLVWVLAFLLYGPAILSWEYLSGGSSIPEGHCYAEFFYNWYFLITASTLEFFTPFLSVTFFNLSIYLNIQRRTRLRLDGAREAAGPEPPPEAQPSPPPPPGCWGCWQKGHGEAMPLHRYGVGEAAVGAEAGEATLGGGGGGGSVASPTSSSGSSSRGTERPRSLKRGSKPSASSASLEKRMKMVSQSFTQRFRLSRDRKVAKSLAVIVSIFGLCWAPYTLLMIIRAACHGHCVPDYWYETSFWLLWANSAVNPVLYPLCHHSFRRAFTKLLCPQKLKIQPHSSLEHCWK", "assay": "Displacement of [3H]-methylhistamine from human histamine H3 receptor transfected in human 293 cells after 1 hr by scintillation counting analysis", "format": "cell-based"}, "[8]": {"biological_target": "Cytochrome P450 2C9 (Homo sapiens, UniProt P11712)", "sequence (P11712 whole entry)": "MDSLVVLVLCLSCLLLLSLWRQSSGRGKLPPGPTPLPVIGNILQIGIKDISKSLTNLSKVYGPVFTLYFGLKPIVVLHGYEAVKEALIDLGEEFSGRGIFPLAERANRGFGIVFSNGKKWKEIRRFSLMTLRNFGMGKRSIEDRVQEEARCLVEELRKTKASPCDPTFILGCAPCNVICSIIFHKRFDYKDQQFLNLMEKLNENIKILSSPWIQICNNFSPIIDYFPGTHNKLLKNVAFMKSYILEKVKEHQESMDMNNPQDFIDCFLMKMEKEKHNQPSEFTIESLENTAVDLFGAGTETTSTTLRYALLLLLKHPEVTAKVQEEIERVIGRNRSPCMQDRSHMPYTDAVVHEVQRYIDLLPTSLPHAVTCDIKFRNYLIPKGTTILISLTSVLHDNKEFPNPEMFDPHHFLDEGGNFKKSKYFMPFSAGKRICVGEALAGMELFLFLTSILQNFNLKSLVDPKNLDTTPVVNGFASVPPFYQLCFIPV", "assay": "Inhibition of CYP2C9 (unknown origin) after 4 hrs", "format": "ADME"}, "[9]": {"system": "Salmonella typhimurium", "assay": "Genotoxicity in Salmonella typhimurium at 3 to 1000 ug/mL by Ames-2 test", "format": "toxicity, organism-based", "settings": "salmonella enterica subsp. enterica serovar typhimurium", "procedure,_shortened": "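Ames II bacterial mutagenicity test over 3 to 1000 µg/mL.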"}, "[10]": {"assay": "Cmax in Sprague-Dawley rat plasma at 10 mg/kg, po", "format": "ADME, organism-based", "set-up": "dose 10 mg/kg, route oral", "procedure,_shortened": "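Oral PK at 10 mg/kg po in male OF1 mice (vehicle 5% DMSO/0.5% MC/0.2% Tween80, 1.0 mg/mL) and male Sprague-Dawley rats (vehicle 0.5% MC/0.2% Tween80, 1.0 mg/mL). Cmax and tmax taken from plasma and brain concentration–time profiles.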"}, "[11]": {"assay": "AUC (0 to infinity) in OF1 mouse brain at 10 mg/kg, po", "format": "ADME, organism-based", "set-up": "time infinity, dose 10 mg/kg, route oral", "procedure,_shortened": "as §1"}, "[12]": {"assay": "Oral bioavailability in OF1 mouse at 10 mg/kg", "format": "ADME, organism-based", "settings": "in vivo", "procedure,_shortened": "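Male OF1 mice given 2 mg/kg iv (50% 1-methyl-2-pyrrolidinone in saline, 1.0 mg/mL) and 10 mg/kg po (5% DMSO/0.5% MC/0.2% Tween80, 1.0 mg/mL); plasma and brain exposure measured; B/P ratio from iv AUC.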"}, "[13]": {"system": "Hepatocyte", "assay": "Intrinsic clearance in human hepatocytes measured per 10^6 cells", "format": "ADME, cell-based", "procedure,_shortened": "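Intrinsic clearance in human hepatocytes, expressed as mL h−1 per 10^6 hepatocytes, n = 4.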"}, "[14]": {"assay": "Tmax in Sprague-Dawley rat brain at 10 mg/kg, po", "format": "ADME, organism-based", "set-up": "dose 10 mg/kg, route oral", "procedure,_shortened": "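Male Sprague-Dawley rats dosed 2 mg/kg iv in saline (0.5 mg/mL) and 10 mg/kg po in 0.5% MC/0.2% Tween80 (1.0 mg/mL); plasma and brain concentrations followed.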"}, "[15]": {"assay": "Drug metabolism in mouse liver microsomes", "format": "ADME, Microsome", "settings": "read-out: Drug metabolism"}, "[16]": {"system": "Mus musculus", "assay": "Toxicity in mouse assessed as effect on preconvulsion at 30 mg/kg, po", "format": "organism-based", "set-up": "dose 30 mg/kg, route oral", "settings": "in vivo", "procedure,_shortened": "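Acute oral group toxicity in mice: behavioural side effects scored (social interaction, motility, preconvulsant signs, convulsions, tremor) after single po doses of 30 and 100 mg/kg.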"}, "[17]": {"assay": "Inhibition of cytochrome P450 (unknown origin) by mechanism-based assay", "format": "ADME", "settings": "human"}, "[18]": {"assay": "AUC (0 to infinity) in OF1 mouse brain at 2 mg/kg, iv", "format": "ADME, organism-based", "set-up": "time infinity, dose 2 mg/kg, route intravenous", "procedure,_shortened": "as §1"}, "[19]": {"assay": "Elimination half life in Sprague-Dawley rat brain at 10 mg/kg, po", "format": "ADME, organism-based", "set-up": "dose 10 mg/kg, route oral", "settings": "read-out: beta t1/2 (converted)", "procedure,_shortened": "as §1"}, "[20]": {"assay": "Ratio of AUC (0 to infinity) in brain to plasma in Sprague-Dawley rat at 2 mg/kg, iv", "format": "ADME, organism-based", "set-up": "dose 2 mg/kg, route intravenous", "settings": "brain and plasma, read-out: Ratio AUC"}},
  "note": "pIC50, pKi: −log10 of the molar value.",
  "data": [
    {"smiles": "Cc1cc(N2CC[C@H](N3CCC[C@@H]3C)C2)ccc1NC(=O)c1c(C)noc1C", "values": [
      {"measurement": "Activity", "setting": "[1]", "result": "Non-toxic"},
      {"measurement": "Activity", "setting": "[2]", "result": "Non-toxic"},
      {"measurement": "metabolised at 4 h, 100 ng/ml", "setting": "[3]", "result": "< 5", "unit": "%"},
      {"measurement": "AUC(0-inf)", "setting": "[4]", "result": 1900, "unit": "ng·h/mL"},
      {"measurement": "AUC(0-inf)", "setting": "[5]", "result": 670, "unit": "ng·h/mL"},
      {"measurement": "pIC50", "setting": "[6]", "result": 4.36},
      {"measurement": "pKi", "setting": "[7]", "result": 10.00},
      {"measurement": "pIC50", "setting": "[8]", "result": "< 4.00"},
      {"measurement": "Activity", "setting": "[9]", "result": "Non-toxic"},
      {"measurement": "Cmax", "setting": "[10]", "result": 749, "unit": "ng/mL"},
      {"measurement": "AUC(0-inf)", "setting": "[11]", "result": 3100, "unit": "ng·h/mL"},
      {"measurement": "bioavailability", "setting": "[12]", "result": 57, "unit": "%"},
      {"measurement": "CLH", "setting": "[13]", "result": 0.04, "unit": "mL/h"},
      {"measurement": "Tmax", "setting": "[14]", "result": 1, "unit": "h"},
      {"measurement": "metabolised", "setting": "[15]", "result": "< 5", "unit": "%"},
      {"measurement": "Activity", "setting": "[16]", "result": "Non-toxic"},
      {"measurement": "inhibition (INH)", "setting": "[17]", "result": "Not Active"},
      {"measurement": "AUC(0-inf)", "setting": "[18]", "result": 1100, "unit": "ng·h/mL"},
      {"measurement": "half-life", "setting": "[19]", "result": 9.4, "unit": "h"},
      {"measurement": "Kp", "setting": "[20]", "result": 1.1}
    ]}
  ]
}
